Assay outcomes: PubChem, several laboratories
In the library only some 2.8% were active in any assay of this set; here they are far more common.
Measles CPE: compounds protecting cells from measles virus cytopathic effect, primary screen, measles RdRp inhibitor project, single point, MLSMR library, absorbance | 140,000 tested, 1.5% active | protection (pct of control), % at 4 µM | AID 841, 2007 | Measles virus-infected cells, CPE protection; in the data active = protection mostly above about 24%, no sharp cut-off; inactive = mostly below about 26%
NPY Y1 blocker: NPY-Y1 receptor antagonists, primary screen, cell-based; Neuropeptide Y receptor type 1 (Homo sapiens), P25929; HEK293-CNG Y1 cells, membrane potential fluorescence; NPY at EC95, then isoproterenol; inhibition, % at 3.6 µM; 200,000 tested, 1% active;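 active = inhibition above the campaign mean inhibition of all tested compounds plus 3 SD, cut at about 20% in these data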;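 note: 0% = DMSO wells given NPY plus isoproterenol and 100% = isoproterenol alone without NPY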
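Benchmarks – high control isoproterenol alone, low control NPY with isoproterenol · Material – HEK293 Y1/CNG channel cell line · Times – dye 3 h, compound 60 min room temperature, stimulation 45 min · Probe or stimulus – NPY (25 nM), isoproterenol (1 µM), Ro 20-1724 (25 µM) · Evaluation – % inhibition of NPY effect · Signal – fluorescence, membrane potential probe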
Mdm2 ligase inh: MDM2-luciferase reporter signal enhancers, primary screen, MDM2 E3 ligase inhibitor project, cell-based, luminescence, 1536-well. signal enhancement, % at 5 µM. 210,000 tested, 0.11% active. E3 ubiquitin-protein ligase Mdm2 (Homo sapiens), Q00987. cell-based MDM2 ubiquitination luciferase reporter, 2 h; 0 = plate control, 100 = twice control, blank-subtracted;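 active = signal enhancement of 30% or more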;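 note: luminescence tracks abundance of the self-degrading MDM2-luciferase fusion protein; higher signal means inhibition of MDM2 E3 ligase activity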
Target sequence (Q00987 whole entry, looked up, the tested form may be a part): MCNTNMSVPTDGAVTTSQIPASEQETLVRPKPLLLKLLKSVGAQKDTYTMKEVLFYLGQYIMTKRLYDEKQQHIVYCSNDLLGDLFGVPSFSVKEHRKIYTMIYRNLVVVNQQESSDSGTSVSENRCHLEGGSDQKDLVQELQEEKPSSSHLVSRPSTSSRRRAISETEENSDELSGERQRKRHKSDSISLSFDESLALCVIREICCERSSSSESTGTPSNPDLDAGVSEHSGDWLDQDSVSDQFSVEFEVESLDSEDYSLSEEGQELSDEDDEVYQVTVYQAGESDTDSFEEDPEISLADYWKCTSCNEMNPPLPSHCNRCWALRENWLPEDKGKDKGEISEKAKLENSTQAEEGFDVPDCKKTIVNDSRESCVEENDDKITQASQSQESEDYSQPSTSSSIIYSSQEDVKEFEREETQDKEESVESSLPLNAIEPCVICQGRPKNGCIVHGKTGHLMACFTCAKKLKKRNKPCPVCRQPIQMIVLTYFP
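System: stable MDM2–luciferase fusion reporter cells / Input: 2000 cells seeded into each well / Schedule: 4 h settle plus 2 h compound, 37 °C / Compound: single-point 5 µM / Buffer or medium: cells held in DMEM / Benchmarks: control and blank well means / Evaluation: percent signal gain over controls, blank-subtracted / Measured by: luciferase luminescence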
NPY-Y2 PAM-ag: NPY-Y2 potentiators or agonists, primary screen, cell-based | Neuropeptide Y receptor type 2 (Homo sapiens), P49146 | cells expressing NPY-Y2, potentiator/agonist read-out | activation, % at 3.6 µM | 220,000 tested, 0.45% active | AID 1359, 2008; in the data active = activation above about 27%;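 note: cells stimulated with NPY near EC25 plus isoproterenol at EC100; 0% = vehicle plus submaximal agonist and 100% = vehicle plus saturating agonist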
NPY Y2 blocker: NPY-Y2 receptor antagonists, primary screen, cell-based | AID 793, 2007 | NPY-Y2 expressing cells, antagonist mode | inhibition, % at 2.7 µM | 140,000 tested, 0.99% active; in the data active = inhibition above about 17%;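 note: 0% = vehicle with agonist challenge and 100% = reference antagonist with challenge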
NPY1 pot ag: NPY-Y1 receptor potentiators or agonists, primary screen, cell-based. 220,000 tested, 0.37% active. NPY-Y1 expressing cells, potentiator/agonist activation. activation, % at 3.6 µM. Neuropeptide Y receptor type 1 (Homo sapiens), P25929; in the data active = activation above about 33%, passing the limit was not always enough;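 note: cells stimulated with NPY at EC10 then isoproterenol at EC100; 0% = low agonist plus stimulus and 100% = saturating agonist plus stimulus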
Numbers without * were called inactive.

Results for CCOc1cc(/C=C2\N=C3CCCCCN3C2=O)ccc1O ?
NPY Y1 blocker: 2; Mdm2 ligase inh: 3; NPY-Y2 PAM-ag: -4; NPY1 pot ag: -11

How did Cc1cc(NC(=O)CCN2C(=O)C3C4CCC(C4)C3C2=O)c(C)cc1Br (stereo unspecified) do in these assays?
Measles CPE: 3; NPY Y1 blocker: 2; Mdm2 ligase inh: -18; NPY-Y2 PAM-ag: 6; NPY Y2 blocker: 1; NPY1 pot ag: 21

Results for Cc1c(C#N)c(N)nc2c3c(sc12)NC(=O)CC3c1ccc(Cl)cc1 (stereo unspecified) ?
NPY Y1 blocker: 34*; Mdm2 ligase inh: -1; NPY-Y2 PAM-ag: 0; NPY Y2 blocker: 42*; NPY1 pot ag: -39

Results for Fc1ccc(C(c2nnnn2C2CCCC2)N(Cc2ccco2)CC2CCCO2)cc1 (stereo unspecified) ?
Measles CPE: 12; NPY Y1 blocker: 32*; Mdm2 ligase inh: -27; NPY-Y2 PAM-ag: 5; NPY Y2 blocker: 43*; NPY1 pot ag: -6

How did Cc1c(Cl)sn(-c2ccc(Cl)cc2)c1=O do in these assays?
NPY Y1 blocker: 13; Mdm2 ligase inh: -14; NPY-Y2 PAM-ag: -2; NPY1 pot ag: -13

What do the screens show for `Cc1cc(C)n(-c2nc(SCCN(C)C)c3c4c(sc3n2)COC(C)(C)C4)n1`?
Measles CPE: 5; NPY Y1 blocker: 147*; Mdm2 ligase inh: -1; NPY-Y2 PAM-ag: -59; NPY Y2 blocker: 78*; NPY1 pot ag: -167

What do the screens show for `O=C(c1sc2cc([N+](=O)[O-])ccc2c1Cl)N1CCOCC1`?
Measles CPE: 3; NPY Y1 blocker: -4; Mdm2 ligase inh: 5; NPY-Y2 PAM-ag: 11; NPY Y2 blocker: 1; NPY1 pot ag: 13

How did O=S(=O)(c1ccc(Cl)cc1)N1CCC(O)(CN2CCN(Cc3ccccc3)CC2)CC1 do in these assays?
NPY Y1 blocker: 2; Mdm2 ligase inh: 4; NPY-Y2 PAM-ag: -2; NPY1 pot ag: 3

Results for C#CC(=O)N(c1cccc(OC)c1)C(C(=O)NC1CCCC1)c1cccs1 (stereo unspecified) ?
Measles CPE: 0; NPY Y1 blocker: -4; Mdm2 ligase inh: -47; NPY-Y2 PAM-ag: 47*; NPY Y2 blocker: 0; NPY1 pot ag: 55*

How did Cc1cc(OCCCCn2ccnc2)cc(C)c1Cl do in these assays?
NPY Y1 blocker: 4; Mdm2 ligase inh: -1; NPY-Y2 PAM-ag: -13; NPY1 pot ag: -9

How did COc1ccc2nc(N(CCN(C)C)C(=O)/C=C/c3cccs3)sc2c1 do in these assays?
NPY Y1 blocker: 12; Mdm2 ligase inh: 5; NPY-Y2 PAM-ag: 25; NPY1 pot ag: 22

What do the screens show for `CCN1CCN(C(=O)CCc2nc3ccccc3c(=O)[nH]2)CC1`?
Measles CPE: 6; NPY Y1 blocker: -1; Mdm2 ligase inh: 37*; NPY-Y2 PAM-ag: -25; NPY Y2 blocker: -2; NPY1 pot ag: -3

What do the screens show for `Cc1ccc2[nH]c(=O)c(-c3nc4cc(C)ccn4c3NCc3ccco3)cc2c1`?
Measles CPE: 7; NPY Y1 blocker: -2; Mdm2 ligase inh: -15; NPY-Y2 PAM-ag: 33*; NPY Y2 blocker: 7; NPY1 pot ag: 31

How did O=C1[C@@H]2[C@H](C(=O)N1Cc1cccnc1)[C@H]1C=C[C@@H]2C1 do in these assays?
Measles CPE: 5; NPY Y1 blocker: 6; Mdm2 ligase inh: -17; NPY-Y2 PAM-ag: 0; NPY Y2 blocker: 6; NPY1 pot ag: -28

How did CN(C)c1ccc(/C=N/OC(=O)Nc2ccccc2Cl)cc1 do in these assays?
NPY Y1 blocker: -1; Mdm2 ligase inh: -24; NPY-Y2 PAM-ag: -6; NPY1 pot ag: -27

Results for CCC(NC(C)C)C(O)c1ccc(O)c2[nH]c(=O)ccc12 (stereo unspecified) ?
Measles CPE: 25; NPY Y1 blocker: -4; NPY-Y2 PAM-ag: 69*; NPY Y2 blocker: 3; NPY1 pot ag: 76*

How did CCOC(=O)c1c(NC(=O)CN2CCCCC2)sc2c1CCN(C(=O)OCC)C2 do in these assays?
Measles CPE: 10; NPY Y1 blocker: 56*; Mdm2 ligase inh: -8; NPY-Y2 PAM-ag: -10; NPY Y2 blocker: 36*; NPY1 pot ag: -29

How did COc1ccc(OCCCNCCc2ccccc2)cc1 do in these assays?
NPY Y1 blocker: 21*; Mdm2 ligase inh: -14; NPY-Y2 PAM-ag: -11; NPY1 pot ag: 0

What do the screens show for `CCOc1ccc(-n2c(SCC(=O)Nc3ccc4c(c3)OCO4)nc3ccccc3c2=O)cc1`?
Measles CPE: 45*; NPY Y1 blocker: 3; Mdm2 ligase inh: -18; NPY-Y2 PAM-ag: -7; NPY Y2 blocker: 1; NPY1 pot ag: 4

Results for CCOC(=O)Cn1c(=O)c2c(nc3n2CCCCN3c2ccc(C)cc2)n(C)c1=O ?
Measles CPE: 9; NPY Y1 blocker: -4; Mdm2 ligase inh: -16; NPY-Y2 PAM-ag: 16; NPY Y2 blocker: 3; NPY1 pot ag: 21

Results for Cc1nn(C)cc1CNC(=O)c1cc2n(n1)C(C(F)(F)F)CC(c1cccs1)N2 (stereo unspecified) ?
Measles CPE: 20*; NPY Y1 blocker: 0; Mdm2 ligase inh: 15; NPY-Y2 PAM-ag: 7; NPY Y2 blocker: 1; NPY1 pot ag: 12

Results for CCc1nn2c(=O)cc(CSc3nc4sc5c(c4c(=O)n3C)CCCC5)nc2s1 ?
NPY Y1 blocker: 3; NPY-Y2 PAM-ag: 6; NPY Y2 blocker: 0; NPY1 pot ag: 0

Results for O=C1NN=C(c2ccc(Br)cc2)CC1c1ccc(Cl)cc1 (stereo unspecified) ?
NPY Y1 blocker: -3; Mdm2 ligase inh: -26; NPY-Y2 PAM-ag: 6; NPY1 pot ag: -3

Results for O=C(CSc1nc2cc(Cl)ccc2s1)N1CCN(C(=O)c2ccco2)CC1 ?
Measles CPE: 61*; NPY Y1 blocker: 14; Mdm2 ligase inh: -1; NPY-Y2 PAM-ag: -4; NPY Y2 blocker: 12; NPY1 pot ag: -25

Results for CC(C)Cn1c(-c2ccc(Cl)cc2)cnc1SCC(=O)N1CCOCC1 ?
Measles CPE: 95*; NPY Y1 blocker: 9; Mdm2 ligase inh: -12; NPY-Y2 PAM-ag: -2; NPY Y2 blocker: 4; NPY1 pot ag: -11

What do the screens show for `O=C(O)C(Cc1ccccc1)N1C(=O)/C(=C/c2cccc3ccccc23)SC1=S` (stereo unspecified)?
Measles CPE: 14; NPY Y1 blocker: 10; Mdm2 ligase inh: -9; NPY-Y2 PAM-ag: -22; NPY Y2 blocker: 20*; NPY1 pot ag: -55
